Experimental data: ChEMBL document CHEMBL1145431, “Improved anti-osteoporosis potency and reduced endometrial membrane hyperplasia during hormone replacement therapy with estrogen-RGD peptide conjugates” (2007)
Where a SMILES comes first, the peptide text is derived from it. The star is where a group is joined. Succinyl(O17-estradiol) = C[C@]12CC[C@@H]3c4ccc(O)cc4CC[C@H]3[C@@H]1CC[C@@H]2OC(=O)CCC(=O)*; X2 = C[C@]12CC[C@@H]3c4ccc(OCC(=O)*)cc4CC[C@H]3[C@@H]1CCC2=O

Legend:
Mus musculus [1] = experiment: Effect on femur ash weight in ovariectomized mouse at 0.1103 mmol/kg, ip once daily for 4 weeks; format: functional
Procedure, shortened: (§1)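 Female Kuiming mice (7 weeks, 30.7 ± 3.1 g) ovariectomized, sham group abdominorotomy. From day 5, i.p. once daily for 4 weeks at 110.3 × 10-3 mmol/kg in 0.5% CMC. Left femur cleaned, length measured, defatted in chloroform-methanol (2:1, 2 × 3 h), dried 120 °C 6 h for dry weight, ashed 800 °C 8 h. Mineral content = ash/dry weight. Ash dissolved in 6 N HCl and diluted. Ca by o-methylphenolphthalein complexone, P by molybdenum blue. Lungs and livers weighed directly.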

Mus musculus [2] = experiment: Effect on serum ALP lavel in ovariectomized mouse at 0.1103 mmol/kg, ip once daily for 4 weeks; format: functional
Procedure, shortened: (§2)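 OVX Kuiming mice dosed i.p. daily for 4 weeks in 0.5% CMC. Blood taken retro-orbitally on the day after the last dose, stood 30 min, spun at 3000 g for 20 min, serum stored at -20 °C. Calcium by o-methylphenolphthalein complexone, phosphorus by molybdenum blue, ALP by activity with disodium phenylphosphate substrate.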

Mus musculus [3] = experiment: Effect on phosphorus level in ovariectomized mouse at 0.1103 mmol/kg, ip once daily for 4 weeks; format: functional; procedure, shortened: as §1
Mus musculus [4] = experiment: Effect on spleen weight in ovariectomized mouse at 0.1103 mmol/kg, ip once daily for 4 weeks; format: functional
Procedure, shortened: (§3)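 Female Kuiming mice (7 weeks old, 30.7 ± 3.1 g), abdominal OVX under pentobarbital (40.0 mg/kg i.p.). From day 5 after surgery, i.p. injection once daily for 4 weeks, compound in aqueous 0.5% CMC prepared just before use. The day after the last dose, mice were anesthetized and killed, and lungs, livers, spleens and uteri were removed and weighed directly. n = 12, ANOVA, p < 0.05.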

Mus musculus [5] = experiment: Effect on mineral content in ovariectomized mouse at 0.1103 mmol/kg, ip once daily for 4 weeks; format: functional; procedure, shortened: as §1
Mus musculus [6] = experiment: Effect on serum phosphorus level in ovariectomized mouse at 0.1103 mmol/kg, ip once daily for 4 weeks; format: functional; procedure, shortened: as §2
Mus musculus [7] = experiment: Effect on lung weight in ovariectomized mouse at 0.1103 mmol/kg, ip once daily for 4 weeks; format: functional; procedure, shortened: as §1
Mus musculus [8] = experiment: Increase in body weight in ovariectomized mouse at 0.1103 mmol/kg, ip once daily for 4 weeks; format: functional
Procedure, shortened: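 Female Kuiming mice (30.7 ± 3.1 g) underwent abdominal OVX; the sham group had abdominorotomy only. From day 5 after surgery, i.p. dosing once daily for 4 weeks at 110.3 × 10-3 mmol/kg in aqueous 0.5% CMC. Body weight was recorded on the day of the last administration.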

Mus musculus [9] = experiment: Effect on liver weight in ovariectomized mouse at 0.110 mmol/kg, ip once daily for 4 weeks; format: functional; procedure, shortened: as §1
Mus musculus [10] = experiment: Effect on femur length in ovariectomized mouse at 0.1103 mmol/kg, ip once daily for 4 weeks; format: functional; procedure, shortened: as §1
Mus musculus [11] = experiment: Effect on calcium level in ovariectomized mouse at 0.1103 mmol/kg, ip once daily for 4 weeks; format: functional; procedure, shortened: as §1
Mus musculus [12] = experiment: Effect on dry weight of femurs in ovariectomized mouse at 0.1103 mmol/kg, ip once daily for 4 weeks; format: functional, Femur; procedure, shortened: as §1
Mus musculus [13] = experiment: Effect on serum calcium level in ovariectomized mouse at 0.1103 mmol/kg, ip once daily for 4 weeks; format: functional; procedure, shortened: as §2
Mus musculus [14] = experiment: Effect on uterus weight in ovariectomized mouse at 0.1103 mmol/kg, ip once daily for 4 weeks; format: functional; procedure, shortened: as §3
Mus musculus [15] = experiment: Effect on liver weight in mouse at 0.1103 mmol/kg, po; format: functional
Procedure, shortened: (§4)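 Female Kuiming mice (7 weeks old, 30.7 ± 3.1 g) under abdominal OVX, sham group abdominorotomy only. From day 5 after surgery, dosed orally once daily for 4 weeks at 110.3 × 10-3 mmol/kg in 0.5% CMC (0.2 mL), vehicle group CMC alone. Blood drawn retro-orbitally, then left femur and organs removed under pentobarbital (40.0 mg/kg, i.p.).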

Mus musculus [16] = experiment: Effect on dry weight of femurs in mouse at 0.1103 mmol/kg, po; format: functional, Femur; procedure, shortened: as §4
Mus musculus [17] = experiment: Effect on lenght of femur in mouse at 0.110 mmol/kg, po; format: functional; procedure, shortened: as §4
Mus musculus [18] = experiment: Effect on calcium level in mouse at 0.1103 mmol/kg, po; format: functional; procedure, shortened: as §4
Mus musculus [19] = experiment: Effect on spleen weight in mouse at 0.1103 mmol/kg, po; format: functional; procedure, shortened: as §4
Mus musculus [20] = experiment: Effect on femur ash weight in mouse at 0.1103 mmol/kg, po; format: functional; procedure, shortened: as §4
Mus musculus [21] = experiment: Effect on uterus weight in mouse at 0.1103 mmol/kg, po; format: functional
Mus musculus [22] = experiment: Effect on lung weight in mouse at 0.1103 mmol/kg, po; format: functional; procedure, shortened: as §4
Mus musculus [23] = experiment: Effect on serum phosphorous Concentration in mouse at 0.110 mmol/kg, po; format: functional
Procedure, shortened: (§5)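 Oral OVX Kuiming mouse model, dosed daily for 4 weeks at 110.3 × 10-3 mmol/kg in 0.5% CMC. Retro-orbital blood stood 30 min at room temperature and was spun at 3000 g for 20 min. Serum kept at -20 °C. Calcium read by o-methylphenolphthalein complexone, phosphorus by molybdenum blue, ALP by activity on disodium phenylphosphate substrate.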

Mus musculus [24] = experiment: Effect on serum calcium level in mouse at 0.1103 mmol/kg, po; format: functional; procedure, shortened: as §5
Mus musculus [25] = experiment: Effect on phosphorus level in mouse at 0.110 mmol/kg, po; format: functional; procedure, shortened: as §4
Mus musculus [26] = experiment: Effect on serum ALP level in mouse at 0.1103 mmol/kg, po; format: functional; procedure, shortened: as §5

| SMILES | Activity (Mus musculus [1]) [mg] | Activity (Mus musculus [2]) [U/L] | Activity (Mus musculus [3]) [%] | Activity (Mus musculus [4]) [mg] | Ratio (Mus musculus [5]) | Activity (Mus musculus [6]) [mmol/L] | Activity (Mus musculus [7]) [mg] | Activity (Mus musculus [8]) [g] | Activity (Mus musculus [9]) [g] | Activity (Mus musculus [10]) [cm] | Activity (Mus musculus [11]) [%] | Activity (Mus musculus [12]) [mg] | Activity (Mus musculus [13]) [mmol/L] | Activity (Mus musculus [14]) [mg] | also measured |
| --- | --- | --- | --- | --- | --- | --- | --- | --- | --- | --- | --- | --- | --- | --- | --- |
| C[C@]12CC[C@@H]3c4ccc(O)cc4CC[C@H]3[C@@H]1CCC2=O [ESTRONE] | 20.8 | 36.271 | 23.979 | 150 | 0.43 | 1.601 | 176 | 34.3 | 1.318 | 1.606 | 43.84 | 61.1 | 2.012 | 141.9 | – |
| C[C@]12CC[C@@H]3c4ccc(OCC(=O)N[C@@H](CCCNC(=N)N)C(=O)NCC(=O)N[C@@H](CC(=O)O)C(=O)N[C@@H](CO)C(=O)O)cc4CC[C@H]3[C@@H]1CCC2=O (X2-RGDS-OH) | 22.6 | 32.371 | 24.399 | 129 | 0.438 | 1.604 | 173 | 32.9 | 1.347 | 1.634 | 47.613 | 66.9 | 2 | 63.3 | – |
| N=C(N)NCCC[C@H](N)C(=O)NCC(=O)N[C@@H](CC(=O)O)C(=O)N[C@@H](CO)C(=O)O | 27.8 | 36.643 | 24.888 | 138 | 0.396 | 1.603 | 168 | 34 | 1.295 | 1.617 | 43.48 | 59.8 | 2.01 | 71 | – |
| CC(C)[C@H](NC(=O)[C@H](CC(=O)O)NC(=O)CNC(=O)[C@@H](N)CCCNC(=N)N)C(=O)O (H-RGDV-OH) | 27.8 | 35.614 | 24.759 | 127 | 0.394 | 1.605 | 171 | 33.4 | 1.153 | 1.614 | 42.739 | 58.8 | 2.011 | 61.1 | – |
| C[C@]12CC[C@@H]3c4ccc(O)cc4CC[C@H]3[C@@H]1CC[C@@H]2OC(=O)CCC(=O)N[C@@H](CCCNC(=N)N)C(=O)NCC(=O)N[C@@H](CC(=O)O)C(=O)N[C@@H](Cc1ccccc1)C(=O)O ({Succinyl(O17-estradiol)}-RGDF-OH) | 34.8 | 31.486 | 24.665 | 142 | 0.533 | 1.605 | 164 | 34.8 | 1.391 | 1.635 | 52.798 | 66 | 2.005 | 71.2 | Activity (Mus musculus [15]): 1.338 g; Activity (Mus musculus [16]): 62.7 mg; Activity (Mus musculus [17]): 1.638 cm; Activity (Mus musculus [18]): 51.903%; Activity (Mus musculus [19]): 142 mg; Activity (Mus musculus [20]): 30 mg; Activity (Mus musculus [21]): 38.2 mg; Activity (Mus musculus [22]): 167 mg; Activity (Mus musculus [23]): 1.6 mmol/L; Activity (Mus musculus [24]): 2.04 mmol/L; Activity (Mus musculus [25]): 24.9%; Activity (Mus musculus [26]): 35.511 U/L |
| C[C@]12CC[C@@H]3c4ccc(O)cc4CC[C@H]3[C@@H]1CC[C@@H]2O [ESTRADIOL] | 28.5 | 35.286 | 24.995 | 151 | – | 1.601 | 168 | 34.1 | 1.565 | 1.63 | 44.466 | 57.7 | 2.013 | 177.1 | Activity (Mus musculus [15]): 1.335 g; Activity (Mus musculus [16]): 63.1 mg; Activity (Mus musculus [17]): 1.62 cm; Activity (Mus musculus [18]): 41.729%; Activity (Mus musculus [19]): 141 mg; Activity (Mus musculus [20]): 22.2 mg; Activity (Mus musculus [22]): 168 mg; Activity (Mus musculus [23]): 1.6 mmol/L; Activity (Mus musculus [24]): 2.02 mmol/L; Activity (Mus musculus [25]): 24.53%; Activity (Mus musculus [26]): 37.705 U/L |
| C[C@]12CC[C@@H]3c4ccc(OCC(=O)N[C@@H](CCCNC(=N)N)C(=O)NCC(=O)N[C@@H](CC(=O)O)C(=O)N[C@@H](Cc5ccccc5)C(=O)O)cc4CC[C@H]3[C@@H]1CCC2=O (X2-RGDF-OH) | 24.7 | 32.407 | 24.588 | 140 | 0.462 | 1.602 | 179 | 34.5 | 1.458 | 1.639 | 49.55 | 65.9 | 2.008 | 55.8 | – |
| CC(C)[C@H](NC(=O)[C@H](CC(=O)O)NC(=O)CNC(=O)[C@H](CCCNC(=N)N)NC(=O)COc1ccc2c(c1)CC[C@@H]1[C@@H]2CC[C@]2(C)C(=O)CC[C@@H]12)C(=O)O (X2-RGDV-OH) | 21.9 | 32.229 | 24.75 | 131 | 0.429 | 1.602 | 168 | 34.1 | 1.389 | 1.628 | 47.173 | 63.9 | 2.008 | 51.9 | – |
| N=C(N)NCCC[C@H](N)C(=O)NCC(=O)N[C@@H](CC(=O)O)C(=O)N[C@@H](Cc1ccccc1)C(=O)O (H-RGDF-OH) | 22.5 | 35.643 | 24.585 | 134 | 0.423 | 1.599 | 163 | 33.3 | 1.413 | 1.62 | 43.815 | 60 | 2.012 | 69.8 | – |
